# Test results as given in ChEMBL document CHEMBL5303300, “EUbOPEN Chemogenomics Library - Multiplex” (2023).
# Several values for one entry are separate records, joined by “and”; a condition that tells them apart may be missing. Equal entries are not always repeated.
# Tested on: HEK-293T
# Assay: Multiplex assay against HEK293T
# Type: toxicity, cell-based
# Settings: human, number of replicates 2
# Method in brief: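 Live cells were stained at seeding with Hoechst33342, BioTracker Green Microtubule Cytoskeleton Dye, MitoTracker Red and Annexin V Alexa Fluor 680, then imaged on a CQ1 microscope at 37°C and 5% CO2 after compound addition. CellPathfinder machine-learning gating split cells into Hoechst high-intensity objects or normal cells. Normal cells were split into healthy, pyknosed or fragmented nuclei, and pyknosed cells into mitotic or apoptotic. Tubulin, mitochondrial-mass and membrane-permeability phenotypes are per cents of healthy-nucleus cells.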
# [1] = 12 h, 1 µM, compound concentration 1 uM
# [2] = 12 h, 10 µM, compound concentration 10 uM
# [3] = 24 h, 1 µM, compound concentration 1 uM
# [4] = 24 h, 10 µM, compound concentration 10 uM
# [5] = 48 h, 1 µM, compound concentration 1 uM
# [6] = 48 h, 10 µM, compound concentration 10 uM
compound,measurement,setting,value
COCCN1CCN(CCn2ccc(Nc3ncc4c(n3)-c3c(nn(C)c3-c3ccccc3)C[C@H]4C)n2)CC1,Population Apoptotic (%),[1],55% and 57%
same,Population Fragmented Nuclei (%),[1],2% and 5%
same,Population Healthy Nuclei (%),[1],86% and 79%
same,Population Hoechst High Intensity Objects (%),[1],14% and 13%
same,Population Membrane Permeable-Phenotype (%),[1],3%
same,Population Mitochondria Different-Phenotype (%),[1],44% and 55%
same,Population Mitotic Cells (%),[1],44% and 42%
same,Population Normal (%),[1],85% and 86%
same,Population Pyknosed Nuclei (%),[1],11% and 15%
same,Population Tubulin-Different-Phenotype (%),[1],73% and 85%
same,Total Cell Count,[1],402 and 361
same,Population Apoptotic (%),[2],66% and 76%
same,Population Fragmented Nuclei (%),[2],5%
same,Population Healthy Nuclei (%),[2],76% and 78%
same,Population Hoechst High Intensity Objects (%),[2],21% and 20%
same,Population Membrane Permeable-Phenotype (%),[2],2%
same,Population Mitochondria Different-Phenotype (%),[2],65% and 76%
same,Population Mitotic Cells (%),[2],33% and 23%
same,Population Normal (%),[2],78% and 79%
same,Population Pyknosed Nuclei (%),[2],18% and 16%
same,Population Tubulin-Different-Phenotype (%),[2],94% and 95%
same,Total Cell Count,[2],332 and 297
same,Population Apoptotic (%),[3],48% and 64%
same,Population Fragmented Nuclei (%),[3],7% and 3%
same,Population Healthy Nuclei (%),[3],86% and 90%
same,Population Hoechst High Intensity Objects (%),[3],15% and 17%
same,Population Membrane Permeable-Phenotype (%),[3],1% and 2%
same,Population Mitochondria Different-Phenotype (%),[3],30% and 33%
same,Population Mitotic Cells (%),[3],52% and 35%
same,Population Normal (%),[3],84% and 82%
same,Population Pyknosed Nuclei (%),[3],6%
same,Population Tubulin-Different-Phenotype (%),[3],74% and 75%
same,Total Cell Count,[3],473 and 331
same,Population Apoptotic (%),[4],71% and 78%
same,Population Fragmented Nuclei (%),[4],5% and 2%
same,Population Healthy Nuclei (%),[4],72% and 83%
same,Population Hoechst High Intensity Objects (%),[4],25% and 24%
same,Population Membrane Permeable-Phenotype (%),[4],1% and 2%
same,Population Mitochondria Different-Phenotype (%),[4],71% and 75%
same,Population Mitotic Cells (%),[4],28% and 21%
same,Population Normal (%),[4],74% and 75%
same,Population Pyknosed Nuclei (%),[4],22% and 14%
same,Population Tubulin-Different-Phenotype (%),[4],90% and 92%
same,Total Cell Count,[4],250 and 217
same,Population Apoptotic (%),[5],73% and 30%
same,Population Fragmented Nuclei (%),[5],12% and 8%
same,Population Healthy Nuclei (%),[5],84% and 87%
same,Population Hoechst High Intensity Objects (%),[5],27% and 18%
same,Population Membrane Permeable-Phenotype (%),[5],4% and 2%
same,Population Mitochondria Different-Phenotype (%),[5],5% and 10%
same,Population Mitotic Cells (%),[5],26% and 70%
same,Population Normal (%),[5],72% and 81%
same,Population Pyknosed Nuclei (%),[5],3% and 4%
same,Population Tubulin-Different-Phenotype (%),[5],63% and 68%
same,Total Cell Count,[5],864 and 570
same,Population Apoptotic (%),[6],66%
same,Population Fragmented Nuclei (%),[6],7% and 6%
same,Population Healthy Nuclei (%),[6],89% and 82%
same,Population Hoechst High Intensity Objects (%),[6],24% and 20%
same,Population Membrane Permeable-Phenotype (%),[6],0% and 4%
same,Population Mitochondria Different-Phenotype (%),[6],49% and 51%
same,Population Mitotic Cells (%),[6],33%
same,Population Normal (%),[6],75% and 79%
same,Population Pyknosed Nuclei (%),[6],3% and 10%
same,Population Tubulin-Different-Phenotype (%),[6],86% and 82%
same,Total Cell Count,[6],245 and 220
COc1ccc(NC(=O)c2ccc(-c3ccc(-c4noc(C)n4)cc3C)cc2)cc1OCCN(C)C.Cl,Population Apoptotic (%),[1],44% and 57%
same,Population Fragmented Nuclei (%),[1],3%
same,Population Healthy Nuclei (%),[1],84% and 81%
same,Population Hoechst High Intensity Objects (%),[1],6% and 8%
same,Population Membrane Permeable-Phenotype (%),[1],3% and 4%
same,Population Mitochondria Different-Phenotype (%),[1],26% and 29%
same,Population Mitotic Cells (%),[1],55% and 42%
same,Population Normal (%),[1],93% and 91%
same,Population Pyknosed Nuclei (%),[1],11% and 15%
same,Population Tubulin-Different-Phenotype (%),[1],80% and 75%
same,Total Cell Count,[1],604 and 505
same,Population Apoptotic (%),[2],83% and 80%
same,Population Fragmented Nuclei (%),[2],5% and 4%
same,Population Healthy Nuclei (%),[2],51% and 50%
same,Population Hoechst High Intensity Objects (%),[2],19% and 18%
same,Population Membrane Permeable-Phenotype (%),[2],4% and 1%
same,Population Mitochondria Different-Phenotype (%),[2],74% and 77%
same,Population Mitotic Cells (%),[2],16% and 19%
same,Population Normal (%),[2],80% and 81%
same,Population Pyknosed Nuclei (%),[2],43% and 44%
same,Population Tubulin-Different-Phenotype (%),[2],87% and 90%
same,Total Cell Count,[2],326 and 269
same,Population Apoptotic (%),[3],55% and 64%
same,Population Fragmented Nuclei (%),[3],5%
same,Population Healthy Nuclei (%),[3],84% and 81%
same,Population Hoechst High Intensity Objects (%),[3],6% and 11%
same,Population Membrane Permeable-Phenotype (%),[3],6% and 3%
same,Population Mitochondria Different-Phenotype (%),[3],19%
same,Population Mitotic Cells (%),[3],44% and 35%
same,Population Normal (%),[3],93% and 88%
same,Population Pyknosed Nuclei (%),[3],10% and 13%
same,Population Tubulin-Different-Phenotype (%),[3],66% and 62%
same,Total Cell Count,[3],768 and 603
same,Population Apoptotic (%),[4],82% and 89%
same,Population Fragmented Nuclei (%),[4],6%
same,Population Healthy Nuclei (%),[4],32% and 33%
same,Population Hoechst High Intensity Objects (%),[4],23% and 19%
same,Population Membrane Permeable-Phenotype (%),[4],6% and 0%
same,Population Mitochondria Different-Phenotype (%),[4],74% and 77%
same,Population Mitotic Cells (%),[4],17% and 10%
same,Population Normal (%),[4],76% and 80%
same,Population Pyknosed Nuclei (%),[4],60%
same,Population Tubulin-Different-Phenotype (%),[4],74% and 86%
same,Total Cell Count,[4],296 and 269
same,Population Apoptotic (%),[5],43% and 51%
same,Population Fragmented Nuclei (%),[5],10% and 8%
same,Population Healthy Nuclei (%),[5],84% and 83%
same,Population Hoechst High Intensity Objects (%),[5],9% and 10%
same,Population Membrane Permeable-Phenotype (%),[5],5%
same,Population Mitochondria Different-Phenotype (%),[5],3% and 6%
same,Population Mitotic Cells (%),[5],56% and 48%
same,Population Normal (%),[5],90% and 89%
same,Population Pyknosed Nuclei (%),[5],4% and 8%
same,Population Tubulin-Different-Phenotype (%),[5],40% and 41%
same,Total Cell Count,[5],1630 and 1219
same,Population Apoptotic (%),[6],86% and 92%
same,Population Fragmented Nuclei (%),[6],8% and 7%
same,Population Healthy Nuclei (%),[6],24% and 19%
same,Population Hoechst High Intensity Objects (%),[6],28% and 22%
same,Population Membrane Permeable-Phenotype (%),[6],3% and 2%
same,Population Mitochondria Different-Phenotype (%),[6],72% and 70%
same,Population Mitotic Cells (%),[6],13% and 7%
same,Population Normal (%),[6],71% and 77%
same,Population Pyknosed Nuclei (%),[6],66% and 72%
same,Population Tubulin-Different-Phenotype (%),[6],84% and 87%
same,Total Cell Count,[6],289 and 271
